Values after ≈ are worked out from the molar mass of the structure shown.
Experiments:
Type in all cases: functional
[1] = system: Candida albicans; assay: Antifungal activity against Candida albicans ATCC 90028 after 48 hrs by CLSI broth microdilution method; details: ATCC 90028, 48 h
Procedure, shortened: (§1)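 Yeast CLSI broth microdilution (M27-A3). Compounds dissolved in DMSO at 100× the top test concentration, then diluted as serial two-fold dilutions in RPMI 1640 to final 0.125–64. Inoculum was 1.0–1.5 × 10^3 cells mL−1, incubated at 35 °C and read for growth at 48 h. MIC is the lowest concentration giving ≥50% growth inhibition versus growth control. Reported as the median of five replicates and as the geometric mean.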

[2] = system: Candida albicans; assay: Antifungal activity against Candida albicans ATCC 20891 after 48 hrs by CLSI broth microdilution method; details: ATCC 20891, 48 h; procedure, shortened: as §1
[3] = system: Candida albicans; assay: Antifungal activity against Candida albicans PMC 1011 after 48 hrs by CLSI broth microdilution method; details: PMC 1011, 48 h; procedure, shortened: as §1
[4] = system: Pichia kudriavzevii; assay: Antifungal activity against Candida krusei DSM 6128 after 48 hrs by CLSI broth microdilution method; details: DSM 6128, 48 h; procedure, shortened: as §1
[5] = system: Pichia kudriavzevii; assay: Antifungal activity against Candida krusei PMC 0613 after 48 hrs by CLSI broth microdilution method; details: PMC 0613, 48 h; procedure, shortened: as §1
[6] = system: Candida tropicalis; assay: Antifungal activity against Candida tropicalis PMC 0910 after 48 hrs by CLSI broth microdilution method; details: PMC 0910, 48 h; procedure, shortened: as §1
[7] = system: Candida tropicalis; assay: Antifungal activity against Candida tropicalis DSM 11953 after 48 hrs by CLSI broth microdilution method; details: DSM 11953, 48 h; procedure, shortened: as §1
[8] = system: Candida parapsilosis; assay: Antifungal activity against Candida parapsilosis DSM 11224 after 48 hrs by CLSI broth microdilution method; details: Lodderomyces parapsilosis, DSM 11224, 48 h; procedure, shortened: as §1
[9] = system: Candida parapsilosis; assay: Antifungal activity against Candida parapsilosis ATCC 22019 after 48 hrs by CLSI broth microdilution method; details: Lodderomyces parapsilosis, ATCC 22019, 48 h; procedure, shortened: as §1
[10] = system: Nakaseomyces glabratus; assay: Antifungal activity against Candida glabrata PMC 0805 after 48 hrs by CLSI broth microdilution method; details: PMC 0805, 48 h; procedure, shortened: as §1
[11] = system: Nakaseomyces glabratus; assay: Antifungal activity against Candida glabrata PMC 0807 after 48 hrs by CLSI broth microdilution method; details: PMC 0807, 48 h; procedure, shortened: as §1
[12] = system: Cryptococcus neoformans; assay: Antifungal activity against Cryptococcus neoformans PMC 2123 after 72 hrs by CLSI broth microdilution method; details: PMC 2123, 72 h
Procedure, shortened: (§2)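 Cryptococcus neoformans tested by CLSI broth microdilution in RPMI 1640, with serial two-fold dilutions from DMSO stocks at 100× the top concentration, final 0.125–64. Inoculum was 1.0–1.5 × 10^3 cells mL−1 at 35 °C, with growth read at 72 h. MIC is the lowest concentration with ≥50% growth inhibition versus control. Median of five replicates, plus geometric mean.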

[13] = system: Cryptococcus neoformans; assay: Antifungal activity against Cryptococcus neoformans PMC 2136 after 72 hrs by CLSI broth microdilution method; details: PMC 2136, 72 h; procedure, shortened: as §2
[14] = system: Cryptococcus neoformans; assay: Antifungal activity against Cryptococcus neoformans PMC 2115 after 72 hrs by CLSI broth microdilution method; details: PMC 2115, 72 h; procedure, shortened: as §2
[15] = system: Cryptococcus neoformans; assay: Antifungal activity against Cryptococcus neoformans PMC 2103 after 72 hrs by CLSI broth microdilution method; details: PMC 2103, 72 h; procedure, shortened: as §2
[16] = system: Cryptococcus neoformans; assay: Antifungal activity against Cryptococcus neoformans PMC 2107 after 72 hrs by CLSI broth microdilution method; details: PMC 2107, 72 h; procedure, shortened: as §2
[17] = system: Cryptococcus neoformans; assay: Antifungal activity against Cryptococcus neoformans PMC 2102 after 72 hrs by CLSI broth microdilution method; details: PMC 2102, 72 h; procedure, shortened: as §2
[18] = system: Cryptococcus neoformans; assay: Antifungal activity against Cryptococcus neoformans DSM 11959 after 72 hrs by CLSI broth microdilution method; details: DSM 11959, 72 h; procedure, shortened: as §2
[19] = system: Cryptococcus neoformans; assay: Antifungal activity against Cryptococcus neoformans PMC 2111 after 72 hrs by CLSI broth microdilution method; details: PMC 2111, 72 h; procedure, shortened: as §2
[20] = system: Trichophyton mentagrophytes; assay: Antifungal activity against Trichophyton mentagrophytes DSM 4870 after 72 hrs by CLSI broth microdilution method; details: DSM 4870, 72 h
Procedure, shortened: (§3)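 Dermatophytes tested by CLSI broth microdilution for filamentous fungi (M38-A2). Serial two-fold dilutions of DMSO-dissolved compound in RPMI 1640, final 0.125–64. Inoculum was 0.4–5 × 10^4 CFU mL−1, incubated at 35 °C and read at 72 h. MIC80 is the lowest concentration giving ≥80% growth inhibition versus growth control. Median of five replicates, plus geometric mean.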

[21] = system: Trichophyton mentagrophytes; assay: Antifungal activity against Trichophyton mentagrophytes PMC 6515 after 72 hrs by CLSI broth microdilution method; details: PMC 6515, 72 h; procedure, shortened: as §3
[22] = system: Trichophyton mentagrophytes; assay: Antifungal activity against Trichophyton mentagrophytes PMC 6531 after 72 hrs by CLSI broth microdilution method; details: PMC 6531, 72 h; procedure, shortened: as §3
[23] = system: Trichophyton mentagrophytes; assay: Antifungal activity against Trichophyton mentagrophytes PMC 6509 after 72 hrs by CLSI broth microdilution method; details: PMC 6509, 72 h; procedure, shortened: as §3
[24] = system: Trichophyton mentagrophytes; assay: Antifungal activity against Trichophyton mentagrophytes PMC 6503 after 72 hrs by CLSI broth microdilution method; details: PMC 6503, 72 h; procedure, shortened: as §3
[25] = system: Trichophyton mentagrophytes; assay: Antifungal activity against Trichophyton mentagrophytes PMC 6552 after 72 hrs by CLSI broth microdilution method; details: PMC 6552, 72 h; procedure, shortened: as §3
[26] = system: Nannizzia gypsea; assay: Antifungal activity against Microsporum gypseum PMC 7303 after 72 hrs by CLSI broth microdilution method; details: PMC 7303, 72 h; procedure, shortened: as §3
[27] = system: Nannizzia gypsea; assay: Antifungal activity against Microsporum gypseum PMC 7331 after 72 hrs by CLSI broth microdilution method; details: PMC 7331, 72 h; procedure, shortened: as §3
[28] = system: Nannizzia gypsea; assay: Antifungal activity against Microsporum gypseum DSM 3824 after 72 hrs by CLSI broth microdilution method; details: DSM 3824, 72 h; procedure, shortened: as §3
[29] = system: Candida albicans; assay: Antifungal activity against Candida albicans PMC 1040R after 48 hrs by CLSI broth microdilution method; procedure, shortened: as §1
[30] = system: Candida albicans; assay: Antifungal activity against Candida albicans PMC 1041R after 48 hrs by CLSI broth microdilution method; procedure, shortened: as §1
[31] = system: Nakaseomyces glabratus; assay: Antifungal activity against Candida glabrata PMC 0850R after 48 hrs by CLSI broth microdilution method; procedure, shortened: as §1
[32] = system: Nakaseomyces glabratus; assay: Antifungal activity against Candida glabrata PMC 0851R after 48 hrs by CLSI broth microdilution method; procedure, shortened: as §1
[33] = system: Nakaseomyces glabratus; assay: Antifungal activity against Candida glabrata PMC 0852R after 48 hrs by CLSI broth microdilution method; procedure, shortened: as §1
[34] = system: Nakaseomyces glabratus; assay: Antifungal activity against Candida glabrata PMC 0853R after 48 hrs by CLSI broth microdilution method; procedure, shortened: as §1
[35] = system: Candida albicans; assay: Antifungal activity against Candida albicans PMC 1042R after 48 hrs by CLSI broth microdilution method; procedure, shortened: as §1
[36] = system: Candida albicans; assay: Ratio of fluconazole MIC to compound MIC for Candida albicans PMC 1040R after 48 hrs by CLSI broth microdilution method
[37] = system: Candida albicans; assay: Ratio of fluconazole MIC to compound MIC for Candida albicans PMC 1041R after 48 hrs by CLSI broth microdilution method
[38] = system: Nakaseomyces glabratus; assay: Ratio of fluconazole MIC to compound MIC for Candida glabrata PMC 0850R after 48 hrs by CLSI broth microdilution method
[39] = system: Nakaseomyces glabratus; assay: Ratio of fluconazole MIC to compound MIC for Candida glabrata PMC 0851R after 48 hrs by CLSI broth microdilution method
[40] = system: Nakaseomyces glabratus; assay: Ratio of fluconazole MIC to compound MIC for Candida glabrata PMC 0852R after 48 hrs by CLSI broth microdilution method
[41] = system: Nakaseomyces glabratus; assay: Ratio of fluconazole MIC to compound MIC for Candida glabrata PMC 0853R after 48 hrs by CLSI broth microdilution method
[42] = system: Candida albicans; assay: Ratio of fluconazole MIC to compound MIC for Candida albicans PMC 1042R after 48 hrs by CLSI broth microdilution method
[43] = system: Candida albicans; assay: Antifungal activity against Candida albicans ATCC 24433 after 48 hrs by CLSI broth microdilution method; details: ATCC 24433, 48 h; procedure, shortened: as §1
[44] = system: Candida albicans; assay: Antifungal activity against Candida albicans ATCC 3153 after 48 hrs by CLSI broth microdilution method; details: ATCC 3153, 48 h; procedure, shortened: as §1
[45] = system: Candida albicans; assay: Antifungal activity against Candida albicans ATCC 10231 after 48 hrs by CLSI broth microdilution method; details: ATCC 10231, 48 h; procedure, shortened: as §1
[46] = system: Candida albicans; assay: Antifungal activity against Candida albicans ATCC 76615 after 48 hrs by CLSI broth microdilution method; details: ATCC 76615, 48 h; procedure, shortened: as §1
[47] = system: Candida albicans; assay: Antifungal activity against Candida albicans ATCC 10261 after 48 hrs by CLSI broth microdilution method; details: ATCC 10261, 48 h; procedure, shortened: as §1

SMILES: O=C(Nc1ccc(N2CCN(c3ccc(Cl)cc3)CC2)cc1)O[C@@H](Cn1ccnc1)c1ccc(F)cc1
- MIC50 [1]: 0.125 µg/mL (≈ 0.24 µM)
- MIC50 [2]: 0.0625 µg/mL (≈ 0.12 µM)
- MIC50 [3]: 0.0625 µg/mL (≈ 0.12 µM)
- MIC50 [4]: 0.5 µg/mL (≈ 0.962 µM)
- MIC50 [5]: 0.0625 µg/mL (≈ 0.12 µM)
- MIC50 [6]: 2 µg/mL (≈ 3.85 µM)
- MIC50 [7]: 0.25 µg/mL (≈ 0.481 µM)
- MIC50 [8]: 0.0625 µg/mL (≈ 0.12 µM)
- MIC50 [9]: 0.125 µg/mL (≈ 0.24 µM)
- MIC50 [10]: 0.0625 µg/mL (≈ 0.12 µM)
- MIC50 [11]: 0.25 µg/mL (≈ 0.481 µM)
- MIC50 [12]: 0.25 µg/mL (≈ 0.481 µM)
- MIC50 [13]: 0.0625 µg/mL (≈ 0.12 µM)
- MIC50 [14]: 0.25 µg/mL (≈ 0.481 µM)
- MIC50 [15]: 0.06 µg/mL (≈ 0.115 µM)
- MIC50 [16]: 0.25 µg/mL (≈ 0.481 µM)
- MIC50 [17]: 0.25 µg/mL (≈ 0.481 µM)
- MIC50 [18]: 0.125 µg/mL (≈ 0.24 µM)
- MIC50 [19]: 0.5 µg/mL (≈ 0.962 µM)
- MIC80 [20]: 4 µg/mL (≈ 7.69 µM)
- MIC80 [21]: 4 µg/mL (≈ 7.69 µM)
- MIC80 [22]: 4 µg/mL (≈ 7.69 µM)
- MIC80 [23]: 4 µg/mL (≈ 7.69 µM)
- MIC80 [24]: 4 µg/mL (≈ 7.69 µM)
- MIC80 [25]: 2 µg/mL (≈ 3.85 µM)
- MIC80 [26]: 2 µg/mL (≈ 3.85 µM)
- MIC80 [27]: 4 µg/mL (≈ 7.69 µM)
- MIC80 [28]: 2 µg/mL (≈ 3.85 µM)
- MIC50 [29]: 64 µg/mL (≈ 123 µM)
- MIC50 [30]: 0.5 µg/mL (≈ 0.962 µM)
- MIC50 [31]: 0.25 µg/mL (≈ 0.481 µM)
- MIC50 [32]: 64 µg/mL (≈ 123 µM)
- MIC50 [33]: 2 µg/mL (≈ 3.85 µM)
- MIC50 [34]: 2 µg/mL (≈ 3.85 µM)
- MIC50 [35]: 1 µg/mL (≈ 1.92 µM)
- Ratio [36]: 15
- Ratio [37]: 15
- Ratio [38]: 15
- Ratio [39]: 15
- Ratio [40]: 15
- Ratio [41]: 15
- Ratio [42]: 15
- MIC50 [43]: 0.5 µg/mL (≈ 0.962 µM)
- MIC50 [44]: 0.5 µg/mL (≈ 0.962 µM)
- MIC50 [45]: 0.25 µg/mL (≈ 0.481 µM)
- MIC50 [46]: 0.5 µg/mL (≈ 0.962 µM)
- MIC50 [47]: 0.125 µg/mL (≈ 0.24 µM)
